Key:
Mycobacterium kansasii [1] = assay: In vitro activity against Mycobacterium kansasii (SWK); format: functional
How it was run: (§1)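 Broth macrodilution MIC. Cultures were grown in modified Middlebrook 7H10 broth (agar and malachite green omitted) with 10% OADC and 0.05% Tween 80, shaken at 37 °C for 3 days, then diluted in 7H10 broth to 1 Klett unit/mL. Test agents were dissolved in water or DMSO and filter-sterilised, then serially diluted 2-fold in 7H10 broth at pH 5.8. Tubes were shaken at 37 °C for 7–10 days, with a drug-free control. MIC was the lowest concentration with no visible turbidity, expressed in mmol/L.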

[2] = t1/2 (min) in equine serum; format: ADME, organism-based, Equus caballus; conditions: horse
How it was run: (§2)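 Ester from a 1 mg/mL stock was mixed with 5% aqueous equine serum in 0.01 M KH2PO4, pH 7.2. Aliquots were taken at 0, 5, 10, 15, 30, 60 and 120 min and quenched with an equal volume of acetonitrile, then filtered. Remaining ester was measured by isocratic reverse-phase HPLC (80% acetonitrile/20% 0.1 M sodium acetate, pH 5.0), with UV detection at 265 nm against a standard curve. Half-life is the time to 50% conversion to the acid.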

Mycobacterium avium [3] = assay: In vitro activity against Mycobacterium avium (ATCC49601); format: functional; how it was run: as §1
[4] = test system: Mycobacterium tuberculosis; assay: In vitro activity against Mycobacterium tuberculosis (ATCC 35801); format: functional; how it was run: as §1
[5] = test system: Mycobacterium tuberculosis; assay: In vitro activity against Mycobacterium tuberculosis (ATCC 27294); format: functional; how it was run: as §1
[6] = test system: Mycobacterium tuberculosis; assay: In vitro activity against Mycobacterium tuberculosis (ATCC 35828); format: functional; how it was run: as §1
Mycobacterium avium [7] = assay: In vitro activity against Mycobacterium avium (MAC-101); format: functional; how it was run: as §1
[8] = Partition coefficient (logP); format: physicochemical; conditions: octanol/water
Mycobacterium avium [9] = assay: In vitro activity against Mycobacterium avium (MAC-101).; format: functional; how it was run: as §1
Mycobacterium kansasii [10] = assay: in vitro activity against Mycobacterium kansasii (SWK).; format: functional
How it was run: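 M. kansasii clinical isolate SWK was grown 3 days at 37 °C with shaking in modified Middlebrook 7H10 broth with 10% OADC and 0.05% Tween 80, then diluted. It was tested in serial 2-fold dilutions in 7H10 broth at pH 5.8, shaken at 37 °C for 7–10 days, with a drug-free control. MIC was the lowest concentration giving no visible turbidity, expressed in mmol/L.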

[11] = T1/2 in equine serum; format: ADME, organism-based, Equus caballus; conditions: horse
How it was run: as §2, with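 “7.2.” for “7.2. Aliquots were taken at 0, 5, 10, 15, 30, 60 and 120 min and quenched with an equal volume of acetonitrile, then filtered.”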

Mycobacterium avium [12] = assay: In vitro activity against Mycobacterium avium (ATCC 49601).; format: functional; how it was run: as §1

| SMILES | Log 1/MMIC (Mycobacterium kansasii [1]) | half-life [2] [min] | Log 1/MMIC (Mycobacterium avium [3]) | Log 1/MMIC [4] | Log 1/MMIC [5] | Log 1/MMIC [6] | Log 1/MMIC (Mycobacterium avium [7]) | logP [8] | Log 1/MMIC (Mycobacterium avium [9]) | Log 1/MMIC (Mycobacterium kansasii [10]) | half-life [11] [min] | Log 1/MMIC (Mycobacterium avium [12]) |
| --- | --- | --- | --- | --- | --- | --- | --- | --- | --- | --- | --- | --- |
| CCCCCCC(C)OC(=O)c1cnc(F)cn1 (stereo unspecified) | 3.928 | 6.9 | 0.599 | 1.803 | 2.104 | 1.803 | 0.9 | 3.23 |  |  |  |  |
| CCCCCCOC(=O)c1cnc(F)cn1 | 1.452 | 2.8 | 0.548 | 1.753 |  |  | 0.548 | 2.96 |  |  |  |  |
| CCCOC(=O)c1cnc(C)cn1 | 1.353 | 124 | 0.45 | 1.654 | 1.955 |  | 0.45 | 1.15 |  |  |  |  |
| CCCCCCCOC(=O)c1cnc(C)cn1 |  |  |  | 2.976 | 2.675 | 2.373 |  | 3.35 | 0.868 | 1.771 | 3.2 | 0.868 |
| CCC(C)OC(=O)c1cnccn1 (stereo unspecified) | 1.052 | 41.1 | -0.755 |  | 1.353 |  | -0.152 | 1.05 |  |  |  |  |
| COC(=O)c1cnccn1 | 0.334 | 470 | -0.268 | 0.936 | 1.237 |  | -0.268 |  |  |  |  |  |
| COC(=O)c1cnc(I)cn1 |  |  |  | 1.218 | 1.218 | 1.218 |  | 0.91 | 0.013 | 1.519 | 200 | 0.013 |
| CCCCCCCCC(C)OC(=O)c1cnc(Cl)cn1 (stereo unspecified) |  |  |  | 2.776 | 3.697 | 3.998 |  | 4.75 | 0.97 | 3.378 | 23.7 | 0.97 |
| COC(=O)c1cnc(C)cn1 | 0.677 | 1200 | -0.226 | 1.279 | 0.978 | 0.978 | -0.226 | 0.15 |  |  |  |  |
| O=C(OCc1ccccc1)c1cnccn1 | 2.331 | 4.3 | 0.525 |  |  | 2.03 | 0.525 | 1.49 |  |  |  |  |
| CCCCCCCCCOC(=O)c1cnc(Cl)cn1 |  |  |  | 2.455 | 3.977 | 3.977 |  | 4.98 | 0.949 | 3.358 | 2.3 | 1.25 |
| COC(=O)c1cnc(F)cn1 | 1.29 | 222 | 0.387 |  | 1.591 |  | 0.387 | 0.27 |  |  |  |  |
| CC(C)COC(=O)c1cnccn1 | 1.052 | 207 | -0.152 | 1.654 | 1.955 | 1.654 | -0.152 | 1.07 |  |  |  |  |
| CCCCCC(CC)OC(=O)c1cnc(C)cn1 (stereo unspecified) | 1.796 | 1 | 0.592 | 2.7 | 1.194 | 1.495 | 0.592 | 3.72 |  |  |  |  |
| COC(=O)c1cnc(OC)cn1 | 0.42 | 300 | -0.183 |  |  |  | -0.183 | 0.74 |  |  |  |  |

— ChEMBL document CHEMBL1129793, “Quantitative structure-activity relationships for the in vitro antimycobacterial activity of pyrazinoic acid esters” (J Med Chem, 1996)
